Data taken from ChEMBL document CHEMBL1158769, “Macrophage activating effects of new alkamides from the roots of Echinacea species” (J Nat Prod, 2005).
≈ marks a conversion by molar mass, not a printed value.

Tests used:
RAW264.7 = assay: Inhibition of LPS-stimulated NO production in mouse RAW264.7 cells; format: functional; settings: read-out: ID50 (the source's name)
Outline: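 In some runs the compound medium was removed and the cells washed before LPS. Supernatant nitrite measured by Griess reagent at A550. Relative NO = (Exp-OD − Control-OD)/(LPS-OD − Control-OD) × 100%.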

[1] = Toxicity in mouse RAW264.7 cells by MTT assay; format: cell-based; settings: read-out: TD50 (the source's name)
Outline: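 RAW 264.7 cells exposed to a range of alkamide concentrations for 24 h, or for 4 h followed by 24 h in fresh medium. Cells washed, labeled with MTT for 4 h, lysed in DMSO, formazan read at A540. Viability = Exp-OD/Control-OD × 100%, with control at the same cell number.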

Question: Which IC50 (RAW264.7) does the source give for CCCCCCC/C=C/C=C/C(=O)NCC(C)C here?
Answer: The IC50 was 6 µg/mL (≈ 23.9 µM).

Question: What about the CC50 [1] of the same compound?
Answer: Its CC50 is 12.5 µg/mL (≈ 49.7 µM).

Question: What does the source list for C/C=C/C=C\CC/C=C/C=C/C(=O)NCC(C)C?
Answer: IC50 (RAW264.7): 6 µg/mL (≈ 24.3 µM); CC50 [1]: 50 µg/mL (≈ 202 µM)

Question: With C/C=C\C=C/CC/C=C/C=C/C(=O)NCC(C)C as the compound, how does the IC50 (RAW264.7) read?
Answer: Its IC50 is 6 µg/mL (≈ 24.3 µM).

Question: What about the CC50 [1] of the same compound?
Answer: Its CC50 is 50 µg/mL (≈ 202 µM).
